According to ChEMBL document CHEMBL4145557, “Discovery of Tirasemtiv, the First Direct Fast Skeletal Muscle Troponin Activator” (ACS Med Chem Lett, 2018):
Activity calls are given as the source filed them. No cut-off for these calls is given here.

Key:
Oryctolagus cuniculus [1] = organism: Oryctolagus cuniculus; assay: (§1) Activation of troponin in rabbit fast skeletal muscle fibers assessed as increase in calcium stimulated activity by measuring compound concentration that produces 40% increase in myofibril ATPase activity at 25% of calcium concentration needed for maximal response by pyruvate kinase/lactate dehydrogenase-coupled based assay
How it was run: (§2)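 Myofibril ATPase rate (used as a surrogate for force), with fast-skeletal myofibrils from rabbit muscle. For cardiac and slow-skeletal activity, mixed sarcomeres combine myosin and thin-filament preparations from fast, slow or cardiac muscle. AC40 is the concentration giving a 40% increase in ATPase activity at 25% of the calcium level needed for a maximal response in control preparations. Duplicate experiments.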

[2] = Extraction ratio in rat liver microsomes measured up to 90 mins by HPLC/MS/MS analysis; type: ADME, microsome; details: read-out: ERH
[3] = Extraction ratio in human liver microsomes measured up to 90 mins by HPLC/MS/MS analysis; type: ADME, microsome; details: read-out: ERH
Oryctolagus cuniculus [4] = organism: Oryctolagus cuniculus; assay: as §1, with “30%” for “40%”, “tension” for “myofibril ATPase activity”
How it was run: (§3)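 Skinned-fiber tension assay on a mounted fiber, measuring the force–calcium relationship. Fast fibers are rabbit psoas; slow fibers are primarily slow rabbit semimembranosus. DF30 is the concentration giving a 30% increase in tension at 25% of the calcium level needed for a maximal response in control preparations.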

Rattus norvegicus [5] = assay: Oral bioavailability in Sprague-Dawley rat at 1 mg/kg by HPLC method; type: ADME, organism-based; details: in vivo
How it was run: (§4)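 Pharmacokinetics at a dose of 1 mg/kg, comparing oral and intravenous administration to derive bioavailability, clearance and steady-state volume of distribution. In rats, compounds were dosed as crystalline suspensions.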

[6] = Fraction unbound in rat plasma at 5 uM after 6 hrs by equilibrium dialysis based HPLC method; type: ADME, cell-free
Rattus norvegicus [7] = assay: (§5) Volume of distribution at steady state in Sprague-Dawley rat at 1 mg/kg, po or 1 mg/kg iv via bolus by HPLC method; type: ADME, organism-based; details: in vivo; how it was run: as §4
[8] = Fraction unbound in human plasma at 5 uM after 6 hrs by equilibrium dialysis based HPLC method; type: ADME, cell-free
Oryctolagus cuniculus [9] = organism: Oryctolagus cuniculus; assay: Activation of troponin C in rabbit primarily slow semi membranosus muscle fibers assessed as increase in calcium level by skinned fiber assay; how it was run: as §3
Bos taurus [10] = organism: Bos taurus; assay: as §1, with “troponin C” for “troponin”, “[…]” for “rabbit fast”, “[…] bovine cardiac” for “skeletal”; how it was run: as §2
Bos taurus [11] = organism: Bos taurus; assay: as §1, with “troponin C” for “troponin”, “bovine masseter slow” for “rabbit fast”; how it was run: as §2
Oryctolagus cuniculus [12] = organism: Oryctolagus cuniculus; assay: Activation of troponin in rabbit primarily fast psoas muscle fibers assessed as increase in calcium level by skinned fiber assay; how it was run: as §3
Canis familiaris = assay: Volume of distribution at steady state in Beagle dog at 1 mg/kg, po or 1 mg/kg iv via bolus by HPLC method; type: ADME, organism-based, Canis lupus familiaris; details: in vivo; how it was run: as §4
[13] = Extraction ratio in dog liver microsomes measured up to 90 mins by HPLC/MS/MS analysis; type: ADME, Canis lupus familiaris, microsome; details: read-out: ERH
Rattus norvegicus [14] = assay: Increase in muscle force in rat extensor digitorum longus muscle dosed systemically measured every two mins by in situ live fiber activity assay; type: functional, organism-based
[15] = Oral bioavailability in mouse at 1 mg/kg by HPLC method; type: ADME, organism-based; details: in vivo; how it was run: as §4
[16] = as §5; type: ADME, organism-based; details: Sprague-Dawley, in vivo, read-out: Vdss; how it was run: as §4
Cytochrome P450 1A2 [17] = biological target: T1, Cytochrome P450 1A2 (Homo sapiens, UniProt P05177); assay: Inhibition of CYP1A2 in human liver microsomes using phenacetin as substrate in presence of NADP; type: ADME
T1 sequence (P05177 whole entry): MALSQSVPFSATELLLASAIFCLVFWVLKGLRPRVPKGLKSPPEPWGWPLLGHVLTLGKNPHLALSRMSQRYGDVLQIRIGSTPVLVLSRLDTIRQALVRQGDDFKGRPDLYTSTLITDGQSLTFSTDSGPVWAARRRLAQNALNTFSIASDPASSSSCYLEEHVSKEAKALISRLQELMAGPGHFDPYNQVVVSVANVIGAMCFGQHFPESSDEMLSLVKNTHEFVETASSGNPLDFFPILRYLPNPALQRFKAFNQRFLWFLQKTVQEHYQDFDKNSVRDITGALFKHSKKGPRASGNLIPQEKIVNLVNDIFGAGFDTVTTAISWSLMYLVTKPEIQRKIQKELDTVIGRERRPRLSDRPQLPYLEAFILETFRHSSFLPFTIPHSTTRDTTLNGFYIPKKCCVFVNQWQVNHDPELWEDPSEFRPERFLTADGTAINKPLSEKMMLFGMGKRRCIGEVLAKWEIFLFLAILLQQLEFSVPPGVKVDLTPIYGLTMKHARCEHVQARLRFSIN

[18] = Apparent permeability of the compound in human Caco2 cells; type: ADME, cell-based; details: caco-2
[19] = Oral bioavailability in Beagle dog at 1 mg/kg by HPLC method; type: ADME, organism-based, Canis lupus familiaris; details: in vivo; how it was run: as §4
[20] = Extraction ratio in mouse liver microsomes measured up to 90 mins by HPLC/MS/MS analysis; type: ADME, microsome; details: read-out: ERH
Mus musculus = assay: Volume of distribution at steady state in mouse at 1 mg/kg, po or 1 mg/kg iv via bolus by HPLC method; type: ADME, organism-based; details: in vivo; how it was run: as §4
Cytochrome P450 1A2 [21] = biological target: T1, Cytochrome P450 1A2; assay: Time dependent inhibition of CYP1A2 in human liver microsomes using phenacetin as substrate preincubated for 30 mins followed by NADP addition; details: TDE = time-dependent effect

Compound `C[C@@H](c1ccccc1)n1c(=O)[nH]c2ncc(S(C)(=O)=O)nc21` has an EC40 (Oryctolagus cuniculus [1]) of over 49 µM.

For `CCC(CC)n1c(O)nc2ncc(C(F)(F)F)nc21`, the hepatic extraction ratio at 1.5 h [2] was 0.2 and the hepatic extraction ratio at 1.5 h [3] was under 0.2.

`CCC(CC)n1c(=O)[nH]c2ncc(Br)nc21` gave an EC40 (Oryctolagus cuniculus [1]) of 0.3 µM and an EC30 (Oryctolagus cuniculus [4]) of 0.4 µM.

Compound `CSc1cnc2[nH]c(=O)n([C@@H](C)c3ccccc3)c2n1` has an EC40 (Oryctolagus cuniculus [1]) of 2.6 µM and an EC30 (Oryctolagus cuniculus [4]) of 3.8 µM.

`C=Cc1cnc2[nH]c(=O)n(C(CC)CC)c2n1` showed a hepatic extraction ratio at 1.5 h [2] of over 0.7, a hepatic extraction ratio at 1.5 h [3] of 0.5 and an EC40 (Oryctolagus cuniculus [1]) of 1.1 µM. It also gave an EC30 (Oryctolagus cuniculus [4]) of 1.1 µM.

In the case of `CCC(CC)n1c(=O)[nH]c2nccnc21`, the EC40 (Oryctolagus cuniculus [1]) is reported as 14 µM.

`C[C@@H](c1ccccc1)n1c(O)nc2ncc(Br)nc21` showed a hepatic extraction ratio at 1.5 h [2] of 0.5 and a hepatic extraction ratio at 1.5 h [3] of under 0.3.

`CCC(CC)n1c(=O)[nH]c2ncc(OC)nc21` showed an EC40 (Oryctolagus cuniculus [1]) of 2.2 µM.

In the case of `CC(C)(C)n1c(=O)[nH]c2ncc(Br)nc21`, the EC40 (Oryctolagus cuniculus [1]) is reported as 0.8 µM and the EC30 (Oryctolagus cuniculus [4]) is reported as 4.6 µM.

`C[C@@H](c1ccccc1)n1c(=O)[nH]c2ncc(C#N)nc21` gave an EC40 (Oryctolagus cuniculus [1]) of over 49 µM.

In the case of `CCc1cnc2[nH]c(=O)n([C@@H](C)c3ccccc3)c2n1`, the EC40 (Oryctolagus cuniculus [1]) is reported as 21.8 µM.

Compound `CCC(CC)n1c(O)nc2ncc(C)nc21` has a hepatic extraction ratio at 1.5 h [2] of 0.7 and a hepatic extraction ratio at 1.5 h [3] of under 0.2.

`CC[C@H](C)n1c(O)nc2ncc(Br)nc21` gave a hepatic extraction ratio at 1.5 h [2] of 0.3 and a hepatic extraction ratio at 1.5 h [3] of under 0.2.

`C#Cc1cnc2oc(=O)n(C(CC)CC)c2n1` showed an EC40 (Oryctolagus cuniculus [1]) of over 39.2 µM.

`C#Cc1cnc2nc(OC)n(C(CC)CC)c2n1` showed an EC40 (Oryctolagus cuniculus [1]) of over 39.2 µM.

With `CCC(CC)n1c(=O)[nH]c2ncc(C)nc21` the EC40 (Oryctolagus cuniculus [1]) was 2 µM and the EC30 (Oryctolagus cuniculus [4]) was 4.4 µM.

Compound `C[C@H](c1ccccc1)n1c(=O)[nH]c2ncc(-c3ccco3)nc21` has an EC40 (Oryctolagus cuniculus [1]) of over 49 µM.

Compound `C=Cc1cnc2[nH]c(=O)n([C@@H](C)c3ccccc3)c2n1` has an EC40 (Oryctolagus cuniculus [1]) of 3.5 µM and an EC30 (Oryctolagus cuniculus [4]) of 4.6 µM.

In the case of `CCC(CC)n1c(=O)[nH]c2ncc(Cl)nc21`, the F (Rattus norvegicus [5]) is reported as 100%, the Fu [6] is reported as 1.1% and the hepatic extraction ratio at 1.5 h [2] is reported as 0.4. For the same compound, the hepatic extraction ratio at 1.5 h [3] was under 0.2, the Vdss (Rattus norvegicus [7]) was 3.4 L/kg and the Fu [8] was 0.8%. For the same compound, the EC40 (Oryctolagus cuniculus [1]) was 0.5 µM and the EC30 (Oryctolagus cuniculus [4]) was 0.6 µM.

Compound `CC[C@H](C)n1c(=O)[nH]c2ncc(Br)nc21` has an EC40 (Oryctolagus cuniculus [1]) of 1 µM and an EC30 (Oryctolagus cuniculus [4]) of 5.1 µM.

For `CCC(CC)n1c(O)nc2ncc(C#N)nc21`, the hepatic extraction ratio at 1.5 h [2] was under 0.2 and the hepatic extraction ratio at 1.5 h [3] was under 0.2.

Compound `O=c1[nH]c2ncc(Br)nc2n1C1CCCCC1` has an EC40 (Oryctolagus cuniculus [1]) of 10 µM.

With `CC(C)n1c(=O)[nH]c2ncc(Br)nc21` the EC40 (Oryctolagus cuniculus [1]) was 6 µM and the EC30 (Oryctolagus cuniculus [4]) was 2.2 µM.

Work on `CC#Cc1cnc2[nH]c(=O)n(C(CC)CC)c2n1` yielded an EC40 (Oryctolagus cuniculus [1]) of over 49 µM.

Compound `C[C@@H](c1ccccc1)n1c(=O)[nH]c2ncc(-c3ccccc3)nc21` has an EC40 (Oryctolagus cuniculus [1]) of over 49 µM.

`CC(=O)c1cnc2nc(O)n([C@@H](C)c3ccccc3)c2n1` showed an EC40 (Oryctolagus cuniculus [1]) of over 49 µM.

Work on `CCC(CC)n1c(=O)[nH]c2ncc(C(F)(F)F)nc21` yielded an EC40 (Oryctolagus cuniculus [1]) of 11.3 µM.

In the case of `O=c1[nH]c2ncc(Br)nc2n1C1CC1`, the EC40 (Oryctolagus cuniculus [1]) is reported as over 49 µM.

`CC(C)(C)n1c(O)nc2ncc(Br)nc21` showed a hepatic extraction ratio at 1.5 h [2] of 0.3 and a hepatic extraction ratio at 1.5 h [3] of 0.2.

With `C[C@@H](c1ccccc1)n1c(=O)[nH]c2ncc(-c3ccco3)nc21` the Activity (Oryctolagus cuniculus [9]) was “inactive”, the EC40 (Bos taurus [10]) was over 49 µM and the EC40 (Bos taurus [11]) was over 39 µM. The Activity (Oryctolagus cuniculus [12]) was “Active”, the EC40 (Oryctolagus cuniculus [1]) was 7 µM and the EC30 (Oryctolagus cuniculus [4]) was 30.6 µM.

Work on `CCC(CC)n1c(O)nc2ncc(Br)nc21` yielded an F (Rattus norvegicus [5]) of 62%, a Fu [6] of 1.3% and a hepatic extraction ratio at 1.5 h [2] of 0.4. For the same compound, the hepatic extraction ratio at 1.5 h [3] was under 0.2, the Vdss (Rattus norvegicus [7]) was 6.5 L/kg and the Fu [8] was 0.5%.

`CCC(CC)n1c(O)nc2ncc(OC)nc21` gave a hepatic extraction ratio at 1.5 h [2] of over 0.7 and a hepatic extraction ratio at 1.5 h [3] of under 0.2.

`COc1cnc2[nH]c(=O)n([C@@H](C)c3ccccc3)c2n1` showed an EC40 (Oryctolagus cuniculus [1]) of 8.9 µM.

Work on `C#Cc1cnc2nc(O)n(C(CC)CC)c2n1` [TIRASEMTIV] yielded a Vdss (Canis familiaris) of 1.7 L/kg, an F (Rattus norvegicus [5]) of 98% and a hepatic extraction ratio at 1.5 h [13] of under 0.21. The Activity (Rattus norvegicus [14]) was “Dose-dependent effect”, the Fu [6] was 6.9% and the hepatic extraction ratio at 1.5 h [2] was 0.26 to 0.3. For the same compound, the hepatic extraction ratio at 1.5 h [3] was under 0.2, the bioavailability [15] was 43% and the Vd [16] was 0.8 to 2.6 L/kg. For the same compound, the IC50 (Cytochrome P450 1A2 [17]) was 20 µM, the Papp [18] was over 50 ×10⁻⁶ cm/s and the bioavailability [19] was 93%. For the same compound, the hepatic extraction ratio at 1.5 h [20] was 0.24, the Vdss (Mus musculus) was 1 L/kg and the Fu [8] was 1.9%. For the same compound, the “inhibition (INH)” value (Cytochrome P450 1A2 [21]) was “Tde”, the EC40 (Oryctolagus cuniculus [1]) was 0.1 µM and the EC30 (Oryctolagus cuniculus [4]) was 0.3 µM.

For `CCC(CC)n1c(=O)[nH]c2ncc(C#N)nc21`, the EC40 (Oryctolagus cuniculus [1]) was 36.3 µM.

In the case of `C[C@@H](c1ccccc1)n1c(=O)[nH]c2ncc(Br)nc21`, the EC40 (Oryctolagus cuniculus [1]) is reported as 1.6 µM and the EC30 (Oryctolagus cuniculus [4]) is reported as 3 µM.

`O=c1[nH]c2ncc(-c3ccco3)nc2n1Cc1ccccc1` showed an EC40 (Oryctolagus cuniculus [1]) of over 49 µM.
